Our source for the inhibition, RBA and Uterine weight values is ChEMBL document CHEMBL1122978, “Structure-activity relationship of estrogens: receptor affinity and estrogen antagonist activity of certain (E)- and (Z)-1,2,3-triaryl-2-propen-1-ones” (J Med Chem, 1985).

“And” between values parts separate entries of the source, which are not always exact repeats. Equal entries are not always repeated. A value given as a limit tells only on which side of the number the result lay.

The target in test [1] is T1, Estrogen receptor (Mus musculus) (UniProt O08537+P19785). Nature of the test: Percentage inhibition of uterotrophic effects of estradiol in vivo following 100 ug i.p. Type of test: functional, organism-based. As to conditions: in the assay text read “s.c.” for “i.p.”. Summed up: (§1)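 Antiuterotrophic test in immature female Swiss mice, 21-23 days old, 8-12 g. Each animal received 100 μg compound s.c. in propylene glycol-0.9% saline (1:1) daily for 3 days, with 1 μg E2 given at a separate site. Controls got E2 plus vehicle. Uterine weights were taken 24 h after the last dose. Activity computed as 100 × (W_ET − W_C)/(W_E − W_C).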

The subject of test [2] is Estrogen receptor (Mus musculus). Briefly: Relative binding affinity calculated as the ratio of molar concentration of E2 and the triarylpropenones (TAP's) required to decrease [3H]E2 binding by 50%.
Test [3] deals with T1, Estrogen receptor (Mus musculus). Briefly: In vivo anti-uterotrophic activity in mice following 1 ug estradiol i.p. Format: functional, organism-based. As to conditions: in the assay text read “s.c.” for “i.p.”. Summed up:
as §1

Test [4] shares this target.
Test [5] deals with T2, Estrogen receptor (Rattus norvegicus) (UniProt P06211+Q62986). Briefly: Uterotrophic activity as uterine weight gain in rats with concomitant E2 treatment. As to conditions: Uterus. Type of test: functional, tissue-based. Summed up:
(§2)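 Immature female Charles Foster rats, 21-23 days old, 25-40 g, were dosed s.c. at 0.5-1000 μg/rat in propylene glycol-0.9% saline (1:1) for 3 consecutive days. Rats were given the compound either alone or with 1 μg E2 at another site. Uterine weight was measured 24 h after the last injection and reported as mean ± SD of at least six animals.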

Test [6] has as its target T2, Estrogen receptor (Rattus norvegicus). Briefly: Uterotrophic activity as uterine weight gain without E2 in rats. Format: functional, tissue-based. As to conditions: Uterus. Summed up:
as §2

The target of test [7] is T1, Estrogen receptor (Mus musculus). Briefly: Uterotrophic activity as uterine weight gain in immature mice without E2 (number of animals). Format: functional, tissue-based. As to conditions: Uterus. Summed up: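 Uterotrophic test in immature female Swiss mice, 21-23 days old, 8-12 g. Dosing was 100 μg/animal s.c. in propylene glycol-0.9% saline (1:1) on three consecutive days, and controls got vehicle alone. Uteri were weighed at autopsy 24 h after the last injection. Group sizes are given per compound.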

T1 sequence (O08537 whole entry, looked up): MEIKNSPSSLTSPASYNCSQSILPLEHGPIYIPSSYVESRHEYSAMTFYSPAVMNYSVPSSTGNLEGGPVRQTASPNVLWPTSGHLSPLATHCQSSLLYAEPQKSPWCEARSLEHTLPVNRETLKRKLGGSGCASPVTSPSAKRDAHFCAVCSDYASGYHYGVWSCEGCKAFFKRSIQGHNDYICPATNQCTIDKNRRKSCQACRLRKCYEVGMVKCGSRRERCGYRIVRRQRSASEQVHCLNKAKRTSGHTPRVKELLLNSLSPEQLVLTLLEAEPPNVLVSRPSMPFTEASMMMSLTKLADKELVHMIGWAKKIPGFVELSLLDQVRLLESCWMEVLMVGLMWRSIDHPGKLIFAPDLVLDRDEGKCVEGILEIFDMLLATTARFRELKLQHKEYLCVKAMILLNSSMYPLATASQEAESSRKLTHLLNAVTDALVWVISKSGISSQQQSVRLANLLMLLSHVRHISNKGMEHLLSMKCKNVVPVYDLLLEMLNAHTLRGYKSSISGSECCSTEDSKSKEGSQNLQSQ
T1 sequence (P19785 whole entry, looked up): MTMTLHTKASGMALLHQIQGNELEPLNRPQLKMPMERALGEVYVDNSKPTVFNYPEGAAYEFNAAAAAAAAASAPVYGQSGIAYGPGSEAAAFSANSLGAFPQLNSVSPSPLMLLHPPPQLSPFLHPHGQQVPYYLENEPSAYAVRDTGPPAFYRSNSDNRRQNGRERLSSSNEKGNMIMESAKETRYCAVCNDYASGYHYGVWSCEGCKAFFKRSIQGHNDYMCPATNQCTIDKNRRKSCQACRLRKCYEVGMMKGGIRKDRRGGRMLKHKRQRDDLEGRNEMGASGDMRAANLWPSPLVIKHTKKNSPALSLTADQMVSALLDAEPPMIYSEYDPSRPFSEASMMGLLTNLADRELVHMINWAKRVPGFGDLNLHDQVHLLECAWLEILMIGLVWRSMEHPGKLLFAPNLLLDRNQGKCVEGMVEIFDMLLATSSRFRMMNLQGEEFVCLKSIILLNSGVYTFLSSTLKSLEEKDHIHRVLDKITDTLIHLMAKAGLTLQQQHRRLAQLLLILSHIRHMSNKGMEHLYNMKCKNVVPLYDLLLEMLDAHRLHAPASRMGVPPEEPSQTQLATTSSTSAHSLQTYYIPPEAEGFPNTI

`CC(=O)Oc1ccc(/C=C(/C(=O)c2ccc(OC(C)=O)cc2)c2ccccc2)cc1` came in with an inhibition in test [1] of 58%. Further, the RBA in test [2] was 1.02. Moreover, the Uterine weight in test [3] and in test [4] was 14 mg in each case.
Consider `O=C(/C(=C\c1ccccc1)c1ccccc1)c1ccc(OCCN2CCCC2)cc1`, for which the RBA in test [2] is 0.002.
In test [1], `CC(=O)Oc1ccc(/C(=C/c2ccccc2)C(=O)c2ccccc2)cc1` yielded an inhibition of 39%. In addition, the RBA in test [2] is 0.24. Also, the Uterine weight in test [3] is 17.8 mg; in test [4] it was 4.5 mg.
For `O=C(/C(=C/c1ccc(O)cc1)c1ccc(O)cc1)c1ccc(O)cc1`, in test [1], the inhibition was 69%. In addition, the Uterine weight in test [5] was 53.6 mg [middle of 5 runs]; in test [6], 20.5 mg [middle of 5 runs]; in test [4] it was 4.4 mg and 12 mg. Moreover, the RBA in test [2] was 0.55.
`COc1ccc(/C(=C/c2ccccc2)C(=O)c2ccccc2)cc1` came in with an inhibition in test [1] of 52%. In addition, the RBA in test [2] was under 0.001. The results for the Uterine weight in test [3] and in test [4] were 15.3 mg and 3.5 mg, respectively.
Turning to `O=C(/C(=C\c1ccccc1)c1ccc(O)cc1)c1ccc(O)cc1`, the inhibition in test [1] was 55%. Further, in test [2], the RBA was 4.75. The Uterine weight in test [3] was 14.7 mg; in test [4], 4.1 mg.
`O=C(/C(=C/c1ccccc1)c1ccc(O)cc1)c1ccccc1`: the inhibition in test [1] is 36%. For the same molecule, the RBA in test [2] is 0.28. Moreover, the figures for the Uterine weight in test [3] and in test [4] were 18.4 mg and 2.9 mg, respectively.
In test [1], `COc1ccc(/C=C(\C(=O)c2ccccc2)c2ccccc2)cc1` yielded an inhibition of 52%. For the same molecule, the RBA in test [2] is under 0.001. Also, the values for the Uterine weight in test [3] and in test [4] were 15.3 mg and 4.6 mg, respectively.
For `COc1ccc(C(=O)/C(=C/c2ccccc2)c2ccccc2)cc1`, the inhibition in test [1] is 27%. Also, in test [2], the RBA is under 0.001. Also, the values for the Uterine weight in test [3] and in test [4] were 20.2 mg and 5 mg, respectively.
In test [1], `O=C(/C(=C\c1ccccc1)c1ccccc1)c1ccc(O)cc1` returned an inhibition of 60%. In test [2], the RBA was under 0.001. In addition, the results for the Uterine weight in test [3] and in test [4] were 13.6 mg and 3.2 mg, respectively.
Molecule `O=C(/C(=C/c1ccc(O)cc1)c1ccccc1)c1ccccc1` displayed an inhibition in test [1] of 58%. In addition, the RBA in test [2] was 0.22. In addition, the Uterine weight in test [3] was determined as 14 mg; in test [4] it was 5 mg.
For the molecule `CC(=O)Oc1ccc(/C(=C\c2ccccc2)C(=O)c2ccccc2)cc1`, the inhibition in test [1] was 20%. In test [2], the RBA is 0.28. The Uterine weight in test [3] came to 21.5 mg; in test [4], 4.2 mg.
For the molecule `COc1ccc(C(=O)/C(=C\c2ccccc2)c2ccccc2)cc1`, the inhibition in test [1] worked out at 48%. Also, the RBA in test [2] is under 0.001. The Uterine weight in test [3] was found to be 16 mg; in test [4] it was 4.8 mg.
`O=C(/C(=C/c1ccc(O)cc1)c1ccc(O)cc1)c1ccccc1` returned an inhibition in test [1] of 44%. For the same molecule, the RBA in test [2] is 0.57. The Uterine weight in test [3] is 16.9 mg; in test [4], 5.5 mg.
Take `O=C(/C(=C/c1ccccc1)c1ccccc1)c1ccc(OCCN2CCCC2)cc1`: the RBA in test [2] is 0.025.
Molecule `O=C(/C(=C/c1ccccc1)c1ccc(O)cc1)c1ccc(O)cc1` displayed an inhibition in test [1] of 18%. Moreover, the RBA in test [2] is 0.37. The Uterine weight in test [3] is 21.9 mg; in test [4] it was 6.8 mg.
For the molecule `COc1ccc(/C(=C\c2ccccc2)C(=O)c2ccccc2)cc1`, the inhibition in test [1] worked out at 36%. The RBA in test [2] is 0.02. The Uterine weight in test [3] turned out to be 18.5 mg; in test [4], 4.7 mg.
The matching figures for `O=C(/C(=C\c1ccc(O)cc1)c1ccc(O)cc1)c1ccccc1`: 47%, 0.48, 16.5 mg and 5.6 mg.
In the case of `O=C(/C(=C\c1ccc(O)cc1)c1ccccc1)c1ccc(O)cc1`, the inhibition in test [1] was 16%. Also, the RBA in test [2] is 0.4. The Uterine weight in test [3] is 22.3 mg; in test [4], 3.4 mg.
In turn, `O=C(/C(=C/c1ccccc1)c1ccccc1)c1ccccc1` gave an inhibition in test [1] of 51%. The RBA in test [2] was 0.012. Moreover, the results for the Uterine weight in test [3] and in test [4] were 15.4 mg and 4.4 mg, respectively.
Take `CC(=O)Oc1ccc(/C=C(/C(=O)c2ccccc2)c2ccccc2)cc1`: in test [1], the inhibition is 42%. Besides, the RBA in test [2] was 0.42. The Uterine weight in test [3] came out at 17.3 mg; in test [4] it was 5.9 mg.
With `O=C(/C(=C/c1ccccc1)c1ccccc1)c1ccc(O)cc1`, the Uterine weight was found to be 9.7 mg in test [7] and 18.5 mg in test [3]. In addition, the inhibition in test [1] worked out at 36%. Also, the RBA in test [2] is 2.02.
For the molecule `O=C(/C(=C\c1ccccc1)c1ccccc1)c1ccccc1`, the inhibition in test [1] amounted to 51%. Moreover, the RBA in test [2] was under 0.001. For the same molecule, the Uterine weight is 15.3 mg in test [3] and 3 mg in test [4].
As to `COc1ccc(/C=C(/C(=O)c2ccccc2)c2ccccc2)cc1`, in test [1], the inhibition is 42%. For the same molecule, the RBA in test [2] was 0.09. Also, the Uterine weight in test [3] came to 17.3 mg; in test [4], 4.3 mg.

A word on the inhibition: it is how much of the control response was suppressed. Higher therefore signals a response far below the control.
